Assay results taken from ChEMBL document CHEMBL4350961, “Discovery of Pyrrolo[3,2- d]pyrimidin-4-one Derivatives as a New Class of Potent and Cell-Active Inhibitors of P300/CBP-Associated Factor Bromodomain” (J Med Chem, 2019).
Active and inactive are the calls of the source. No cut-off for these calls is given here.

Tests used:
[1] = biological target: CDK7/Cyclin H/MNAT1 (Homo sapiens) (UniProt P51946+P50613+P51948); assay: Inhibition of recombinant full length human CDK7/cyclin H/MAT1 at 10 uM using peptide substrate measured after 40 mins in presence of [gamma33P]ATP by scintillation counting method; format: protein-complex assay
[2] = biological target: Casein kinase I isoform gamma-2 (Homo sapiens) (UniProt P78368); assay: Inhibition of recombinant human CK1gamma2 (18 to end residues) at 10 uM using KRRRALS(p)VASLPGL as substrate measured after 40 mins in presence of [gamma33P]ATP by scintillation counting method
Sequence of Casein kinase I isoform gamma-2 (Homo sapiens) (P78368 whole entry, looked up, canonical isoform): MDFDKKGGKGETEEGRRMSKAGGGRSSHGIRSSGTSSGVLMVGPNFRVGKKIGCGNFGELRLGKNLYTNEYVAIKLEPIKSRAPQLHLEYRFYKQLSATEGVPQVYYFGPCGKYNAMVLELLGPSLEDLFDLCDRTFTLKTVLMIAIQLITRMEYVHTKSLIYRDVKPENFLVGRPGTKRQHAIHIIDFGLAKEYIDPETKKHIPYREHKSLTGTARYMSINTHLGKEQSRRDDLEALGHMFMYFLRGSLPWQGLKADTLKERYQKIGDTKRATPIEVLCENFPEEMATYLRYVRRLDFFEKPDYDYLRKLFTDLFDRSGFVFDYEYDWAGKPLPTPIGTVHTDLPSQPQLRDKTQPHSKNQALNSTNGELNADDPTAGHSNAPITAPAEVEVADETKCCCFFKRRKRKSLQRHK

[3] = biological target: Serine/threonine-protein kinase tousled-like 2 (Homo sapiens) (UniProt Q86UE8); assay: Inhibition of human TLK2 (387 to end residues) using casein as substrate measured after 40 mins in presence of [gamma33P]ATP by scintillation counting method
[4] = biological target: 3-phosphoinositide-dependent protein kinase 1 (Homo sapiens) (UniProt O15530); assay: Inhibition of recombinant human PDK1 (52 to end residues) at 10 uM using PDKtide as substrate measured after 40 mins in presence of [gamma33P]ATP by scintillation counting method
Sequence of 3-phosphoinositide-dependent protein kinase 1 (Homo sapiens) (O15530 whole entry, the tested form may be a part): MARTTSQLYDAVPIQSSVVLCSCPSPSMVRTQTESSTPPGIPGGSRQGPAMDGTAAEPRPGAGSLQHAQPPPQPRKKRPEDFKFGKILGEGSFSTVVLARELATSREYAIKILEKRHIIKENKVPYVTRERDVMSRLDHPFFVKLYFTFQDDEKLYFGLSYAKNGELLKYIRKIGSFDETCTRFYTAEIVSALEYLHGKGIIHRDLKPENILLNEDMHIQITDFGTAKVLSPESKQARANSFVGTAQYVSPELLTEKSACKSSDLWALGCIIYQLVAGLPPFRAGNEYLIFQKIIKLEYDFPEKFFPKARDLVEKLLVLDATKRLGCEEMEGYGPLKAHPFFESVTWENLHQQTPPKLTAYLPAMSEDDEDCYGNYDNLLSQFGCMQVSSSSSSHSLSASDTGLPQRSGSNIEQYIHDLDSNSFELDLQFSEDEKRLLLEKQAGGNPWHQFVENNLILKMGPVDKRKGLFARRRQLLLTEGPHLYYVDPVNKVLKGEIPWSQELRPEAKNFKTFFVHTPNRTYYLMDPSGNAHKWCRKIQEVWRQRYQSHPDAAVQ

[5] = biological target: Serine/threonine-protein kinase Nek9 (Homo sapiens) (UniProt Q8TD19); assay: Inhibition of recombinant human NEK9 (1 to 324 residues) at 10 uM using myelin basic protein as substrate measured after 40 mins in presence of [gamma33P]ATP by scintillation counting method
[6] = tested on: Eukaryotic elongation factor 2 kinase (Homo sapiens), O00418 [H23R]; assay: Inhibition of recombinant human EEF2K H23R mutant (2 to end residues) at 10 uM using RKKFGESEKTKTKEFL as substrate measured after 40 mins in presence of [gamma33P]ATP by scintillation counting method
[7] = biological target: Tyrosine-protein kinase SYK (Homo sapiens) (UniProt P43405); assay: Inhibition of recombinant full-length human Syk at 10 uM using poly(Glu, Tyr) 4:1 as substrate measured after 120 mins in presence of [gamma33P]ATP by scintillation counting method
[8] = biological target: Myosin light chain kinase 2, skeletal/cardiac muscle (Homo sapiens) (UniProt Q9H1R3); assay: Inhibition of recombinant full-length human MYLK2 at 10 uM using KKLNRTLSFAEPG as substrate measured after 40 mins in presence of [gamma33P]ATP by scintillation counting method
[9] = biological target: Activin receptor type-2A (Homo sapiens) (UniProt P27037); assay: Inhibition of recombinant human ACTR2 (162 to end residues) at 10 uM using casein as substrate measured after 120 mins in presence of [gamma33P]ATP by scintillation counting method
Sequence of Activin receptor type-2A (Homo sapiens) (P27037 whole entry): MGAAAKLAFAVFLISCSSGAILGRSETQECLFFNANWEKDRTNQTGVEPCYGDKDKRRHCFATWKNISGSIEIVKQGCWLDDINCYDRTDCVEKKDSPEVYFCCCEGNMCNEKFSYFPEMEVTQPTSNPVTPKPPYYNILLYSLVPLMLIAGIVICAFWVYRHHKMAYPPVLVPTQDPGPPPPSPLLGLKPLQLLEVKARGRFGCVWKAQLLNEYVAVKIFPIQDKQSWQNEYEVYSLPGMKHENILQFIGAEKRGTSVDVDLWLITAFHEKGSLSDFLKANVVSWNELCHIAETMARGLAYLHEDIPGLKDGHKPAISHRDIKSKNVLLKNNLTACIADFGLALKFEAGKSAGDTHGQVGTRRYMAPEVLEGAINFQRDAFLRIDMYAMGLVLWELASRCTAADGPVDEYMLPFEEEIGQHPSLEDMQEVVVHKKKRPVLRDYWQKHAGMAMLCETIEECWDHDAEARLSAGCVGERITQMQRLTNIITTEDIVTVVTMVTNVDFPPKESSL

[10] = biological target: Serine/threonine-protein kinase PAK 1 (Homo sapiens) (UniProt Q13153); assay: Inhibition of recombinant human PAK1 (150 to end residues) at 10 uM using RRRLSFAEPG as substrate measured after 40 mins in presence of [gamma33P]ATP by scintillation counting method
Sequence of Serine/threonine-protein kinase PAK 1 (Homo sapiens) (Q13153 whole entry): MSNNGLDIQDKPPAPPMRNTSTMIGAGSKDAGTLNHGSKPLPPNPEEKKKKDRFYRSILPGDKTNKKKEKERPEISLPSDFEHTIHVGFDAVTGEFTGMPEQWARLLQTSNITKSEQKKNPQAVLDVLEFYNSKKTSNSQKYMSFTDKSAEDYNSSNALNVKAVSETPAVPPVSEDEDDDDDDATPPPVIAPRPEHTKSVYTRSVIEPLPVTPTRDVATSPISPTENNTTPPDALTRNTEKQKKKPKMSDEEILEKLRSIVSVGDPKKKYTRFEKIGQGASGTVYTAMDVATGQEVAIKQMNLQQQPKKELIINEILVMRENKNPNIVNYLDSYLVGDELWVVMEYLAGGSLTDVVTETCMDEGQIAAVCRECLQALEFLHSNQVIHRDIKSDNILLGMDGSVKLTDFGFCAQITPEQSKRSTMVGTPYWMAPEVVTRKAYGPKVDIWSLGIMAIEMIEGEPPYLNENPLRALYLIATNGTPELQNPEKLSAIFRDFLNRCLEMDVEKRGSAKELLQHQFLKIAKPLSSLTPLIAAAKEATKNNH

[11] = biological target: Tyrosine-protein kinase Fyn (Homo sapiens) (UniProt P06241); assay: Inhibition of recombinant full-length human FYN at 10 uM using Cdc2 peptide as substrate measured after 40 mins in presence of [gamma33P]ATP by scintillation counting method
[12] = biological target: Serine/threonine-protein kinase/endoribonuclease IRE1 (Homo sapiens) (UniProt O75460); assay: Inhibition of recombinant human IRE1 (465 to end residues) at 10 uM using myelin basic protein as substrate measured after 40 mins in presence of [gamma33P]ATP by scintillation counting method
[13] = biological target: Mitogen-activated protein kinase kinase kinase kinase 3 (Homo sapiens) (UniProt Q8IVH8); assay: Inhibition of recombinant human MAP4K3 (1 to 291 residues) at 10 uM using RLGRDKYKTLRQIRQ as substrate measured after 40 mins in presence of [gamma33P]ATP by scintillation counting method
[14] = biological target: Serine/threonine-protein kinase D3 (Homo sapiens) (UniProt O94806); assay: Inhibition of recombinant full-length human PKD3 at 10 uM using KKLRRTLSVA as substrate measured after 40 mins in presence of [gamma33P]ATP by scintillation counting method
Sequence of Serine/threonine-protein kinase D3 (Homo sapiens) (O94806 whole entry): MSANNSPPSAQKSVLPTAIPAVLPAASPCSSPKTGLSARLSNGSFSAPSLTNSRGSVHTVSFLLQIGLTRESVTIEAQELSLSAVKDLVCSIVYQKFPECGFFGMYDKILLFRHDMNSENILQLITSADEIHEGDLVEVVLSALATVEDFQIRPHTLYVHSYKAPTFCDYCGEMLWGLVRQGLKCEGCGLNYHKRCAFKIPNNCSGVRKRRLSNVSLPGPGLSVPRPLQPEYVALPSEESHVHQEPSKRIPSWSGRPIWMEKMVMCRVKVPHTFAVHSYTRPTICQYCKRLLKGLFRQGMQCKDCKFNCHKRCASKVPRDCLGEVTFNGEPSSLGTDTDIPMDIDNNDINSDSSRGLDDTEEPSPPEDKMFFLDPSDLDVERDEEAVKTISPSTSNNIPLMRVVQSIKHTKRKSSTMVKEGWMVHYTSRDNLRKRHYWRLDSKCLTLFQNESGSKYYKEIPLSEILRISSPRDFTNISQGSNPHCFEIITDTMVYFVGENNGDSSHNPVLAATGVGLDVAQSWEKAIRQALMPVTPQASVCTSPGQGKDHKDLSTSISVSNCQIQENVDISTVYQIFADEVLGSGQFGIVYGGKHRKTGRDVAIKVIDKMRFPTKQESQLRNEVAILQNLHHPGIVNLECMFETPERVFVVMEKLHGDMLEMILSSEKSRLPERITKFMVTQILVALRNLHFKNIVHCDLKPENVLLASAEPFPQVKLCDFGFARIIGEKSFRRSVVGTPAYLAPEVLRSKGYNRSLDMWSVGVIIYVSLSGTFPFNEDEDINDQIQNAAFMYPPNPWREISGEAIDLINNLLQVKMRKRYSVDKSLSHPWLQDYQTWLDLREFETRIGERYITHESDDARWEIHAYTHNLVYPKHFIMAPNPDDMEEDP

[15] = biological target: Ribosomal protein S6 kinase alpha-6 (Homo sapiens) (UniProt Q9UK32); assay: Inhibition of recombinant full-length human Rsk4 at 10 uM using LRRASLG as substrate measured after 40 mins in presence of [gamma33P]ATP by scintillation counting method
Sequence of Ribosomal protein S6 kinase alpha-6 (Homo sapiens) (Q9UK32 whole entry): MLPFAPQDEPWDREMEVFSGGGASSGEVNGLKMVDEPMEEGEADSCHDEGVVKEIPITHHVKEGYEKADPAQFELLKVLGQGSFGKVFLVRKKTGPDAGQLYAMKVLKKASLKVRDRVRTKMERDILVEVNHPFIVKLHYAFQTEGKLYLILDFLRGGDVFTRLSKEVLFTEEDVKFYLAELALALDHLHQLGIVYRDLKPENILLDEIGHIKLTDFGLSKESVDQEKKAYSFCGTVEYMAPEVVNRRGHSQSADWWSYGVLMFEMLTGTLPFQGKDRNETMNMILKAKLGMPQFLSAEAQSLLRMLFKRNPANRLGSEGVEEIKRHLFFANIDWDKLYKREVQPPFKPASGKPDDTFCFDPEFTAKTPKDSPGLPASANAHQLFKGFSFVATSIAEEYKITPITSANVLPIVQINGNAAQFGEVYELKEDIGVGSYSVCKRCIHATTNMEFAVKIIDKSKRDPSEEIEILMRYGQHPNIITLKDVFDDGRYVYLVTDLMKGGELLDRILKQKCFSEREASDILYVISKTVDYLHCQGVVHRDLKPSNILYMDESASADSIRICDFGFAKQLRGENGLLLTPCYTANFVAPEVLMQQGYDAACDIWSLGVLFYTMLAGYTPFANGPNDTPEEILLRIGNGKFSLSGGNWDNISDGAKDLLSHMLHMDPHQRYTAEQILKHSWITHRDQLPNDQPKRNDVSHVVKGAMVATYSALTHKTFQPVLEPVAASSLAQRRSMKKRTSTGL

[16] = tested on: Ribosomal protein S6 kinase alpha-1 (Rattus norvegicus), Q63531 [S637N,G697A]; assay: Inhibition of recombinant full-length rat Rsk1 S637N/G697A mutant at 10 uM using KKKNRTLSVA as substrate measured after 40 mins in presence of [gamma33P]ATP by scintillation counting method
[17] = biological target: SRSF protein kinase 2 (Homo sapiens) (UniProt P78362); assay: Inhibition of human SRPK2 (46 to end residues) using RSRSRSRSRSRSRSR as substrate measured after 40 mins in presence of [gamma33P]ATP by scintillation counting method
Outline: (§1)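 Kinase panel of 422 kinases screened by Eurofins KinaseProfiler at a single test-compound concentration of 10 µM.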

[18] = biological target: Testis-specific serine/threonine-protein kinase 4 (Homo sapiens) (UniProt Q6SA08); assay: Inhibition of recombinant full-length human TSSK4 at 10 uM using KKLNRTLSFAEPG as substrate measured after 40 mins in presence of [gamma33P]ATP by scintillation counting method
Sequence of Testis-specific serine/threonine-protein kinase 4 (Homo sapiens) (Q6SA08 whole entry): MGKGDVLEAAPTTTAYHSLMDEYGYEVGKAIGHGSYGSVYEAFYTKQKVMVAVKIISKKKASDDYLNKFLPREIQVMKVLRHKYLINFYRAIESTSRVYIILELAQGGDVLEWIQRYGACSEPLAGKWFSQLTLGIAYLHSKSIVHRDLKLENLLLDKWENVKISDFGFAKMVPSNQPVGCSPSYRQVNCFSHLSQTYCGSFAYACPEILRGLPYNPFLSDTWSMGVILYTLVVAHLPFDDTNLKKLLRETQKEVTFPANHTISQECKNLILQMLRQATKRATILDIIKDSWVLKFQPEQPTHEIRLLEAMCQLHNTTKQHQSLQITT

[19] = biological target: Eukaryotic translation initiation factor 2-alpha kinase 1 (Homo sapiens) (UniProt Q9BQI3); assay: Inhibition of recombinant human HRI (140 to end residues) at 10 uM using RSRSRSRSRSRSRSR as substrate measured after 120 mins in presence of [gamma33P]ATP by scintillation counting method
Sequence of Eukaryotic translation initiation factor 2-alpha kinase 1 (Homo sapiens) (Q9BQI3 whole entry): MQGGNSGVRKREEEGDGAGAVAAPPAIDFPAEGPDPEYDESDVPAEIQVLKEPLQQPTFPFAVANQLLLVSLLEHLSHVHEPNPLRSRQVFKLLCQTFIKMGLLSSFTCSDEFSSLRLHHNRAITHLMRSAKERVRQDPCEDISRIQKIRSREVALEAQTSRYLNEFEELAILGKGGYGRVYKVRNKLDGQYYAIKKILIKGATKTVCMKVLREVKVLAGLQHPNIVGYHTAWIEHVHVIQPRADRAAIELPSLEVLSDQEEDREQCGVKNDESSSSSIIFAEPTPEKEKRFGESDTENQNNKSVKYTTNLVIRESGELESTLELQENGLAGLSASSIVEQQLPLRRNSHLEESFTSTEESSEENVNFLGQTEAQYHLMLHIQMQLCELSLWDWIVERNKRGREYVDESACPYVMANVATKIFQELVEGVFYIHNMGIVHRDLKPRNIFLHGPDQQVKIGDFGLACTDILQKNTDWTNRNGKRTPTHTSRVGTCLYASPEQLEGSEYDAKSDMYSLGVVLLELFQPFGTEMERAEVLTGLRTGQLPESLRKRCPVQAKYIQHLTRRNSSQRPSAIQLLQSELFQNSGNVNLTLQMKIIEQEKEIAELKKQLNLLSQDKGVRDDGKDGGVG

[20] = biological target: Eukaryotic translation initiation factor 2-alpha kinase 3 (Homo sapiens) (UniProt Q9NZJ5); assay: Inhibition of recombinant human PEK (536 to end residues) at 10 uM using RSRSRSRSRSRSRSR as substrate measured after 40 mins in presence of [gamma33P]ATP by scintillation counting method
[21] = biological target: Bromodomain-containing protein 4 (Homo sapiens) (UniProt O60885); assay: Binding affinity to human N-terminal His-tagged BRD4 bromodomain1 assessed as change in melting temperature at 10 uM by SYPRO orange dye-based fluorescence assay
Outline: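 Thermal shift with His-tagged human bromodomain at 2 μM final in 10 mM HEPES pH 7.5, 500 mM NaCl. Compound at 10 μM final with 0.1% DMSO; SYPRO Orange at 1:1000. Equilibrated 3 min at 25 °C, then heated from 25 to 95 °C at 1 °C/min. Melting temperature shift taken from fluorescence; at least duplicate.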

[22] = biological target: Casein kinase 2 (Homo sapiens) (UniProt P67870+P68400+P19784+Q8NEV1); assay: Inhibition of human CK2 at 10 uM; format: protein assay; outline: as §1
[23] = biological target: Cyclin-dependent kinase 1/cyclin B1 (Homo sapiens) (UniProt P06493+P14635); assay: Inhibition of recombinant full-length human CDK1/cyclinB at 10 uM using histone H1 as substrate measured after 40 mins in presence of [gamma33P]ATP by scintillation counting method; format: protein-complex assay

CN1C[C@H](Nc2nc3cc[nH]c3c(=O)n2C)C[C@H](c2ccc3c(c2)OCCO3)C1
inhibition [1]: inactive | inhibition [2]: inactive | inhibition [3]: inactive | inhibition [4]: inactive | inhibition [5]: inactive | inhibition [6]: inactive | inhibition [7]: inactive | inhibition [8]: inactive | inhibition [9]: inactive | inhibition [10]: inactive | inhibition [11]: inactive | inhibition [12]: inactive | inhibition [13]: inactive | inhibition [14]: inactive | inhibition [15]: inactive | inhibition [16]: inactive | inhibition [17]: inactive | inhibition [18]: inactive | inhibition [19]: inactive | inhibition [20]: inactive | ΔTm [21]: 0.1 °C | inhibition [22]: inactive | inhibition [23]: inactive
